Reference: ChEMBL document CHEMBL2384971, “Bioactive limonoid and triterpenoid constituents of Turraea pubescens” (J Nat Prod, 2013)

Assays:
[1] = tested on: HL-60; assay: Cytotoxicity against human HL60 cells by MTT assay; format: functional, cell-based
[2] = tested on: Artemia salina; assay: Toxicity in brine shrimp larva assessed as corrected mortality at 100 ppm after 24 hrs by microscopic analysis relative to control; format: functional
Summary of the method: (§1)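 Artemia salina larvae tested by a microwell method. Corrected mortality was derived from treatment-group mortality (Mt) against vehicle-control-group mortality (Mc).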

[3] = tested on: RAW264.7; assay: Cytotoxicity against mouse RAW264.7 cells at 50 uM by MTT assay; format: cell-based; settings: raw264.7, 50 µM
[4] = tested on: RAW264.7; assay: Antiinflammatory activity against LPS-stimulated mouse RAW264.7 cells assessed as inhibition of NO production after 18 hrs by Griess method; format: functional, cell-based; settings: RAW264.7, 18 h
Summary of the method: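 RAW 264.7 murine macrophages were seeded at 2 × 10^5 cells/well in RPMI 1640 with 10% FBS at 37 °C under 5% CO2 and preincubated for 24 h. Cells were then exposed for 18 h to serial dilutions (top concentration 25 μM; DMSO solutions diluted in medium) plus 1 μg/mL LPS. Supernatants were mixed with Griess reagents A and B in triplicate and read at 570 nm after 5 min.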

[5] = tested on: Artemia salina; assay: Toxicity in brine shrimp larva assessed as corrected mortality at 50 ppm after 24 hrs by microscopic analysis relative to control; format: functional; summary of the method: as §1
[6] = tested on: Artemia salina; assay: Toxicity in brine shrimp larva assessed as corrected mortality at 10 ppm after 24 hrs by microscopic analysis relative to control; format: functional; summary of the method: as §1

Row | Structure (SMILES) | IC50 [1] [µM] | mortality at 100 ppm [2] [%] | Activity [3] | IC50 [4] [µM] | mortality at 50 ppm [5] [%] | mortality at 10 ppm [6] [%]
1 | C=C1[C@@H]([C@@]2(C)C=CC(=O)C(C)(C)[C@@H]2CC(=O)OC)[C@@H](OC(C)=O)[C@H](OC(C)=O)[C@@]2(C)[C@H](C3=CC(O)OC3=O)C[C@H]3O[C@]132 (some centres not stated) | < 10 | < 50 | Non-toxic | > 20 |  | 
2 | C=C1[C@@H]([C@@]2(C)[C@H](OC(C)=O)CC(=O)C(C)(C)[C@@H]2CC(=O)OC)[C@@H](OC(C)=O)[C@H](OC(=O)C(C)C)[C@@]2(C)[C@H](c3ccoc3)C[C@H]3O[C@]132 | < 10 | 81.7 | Non-toxic | > 20 | 61.8 | 60.8
3 | C=C1[C@@H]([C@@]2(C)C=CC(=O)C(C)(C)[C@@H]2CC(=O)OC)[C@@H](OC(C)=O)[C@H](OC(=O)C(C)C)[C@@]2(C)[C@H](c3ccoc3)C[C@H]3O[C@]132 | < 10 |  | Non-toxic | > 20 |  | 
4 | C=C1[C@@H]([C@@]2(C)C=CC(=O)C(C)(C)[C@@H]2CC(=O)OC)[C@@H](OC(C)=O)[C@H](OC(=O)C(C)CC)[C@@]2(C)[C@H](c3ccoc3)C[C@H]3O[C@]132 (some centres not stated) | < 10 |  | Non-toxic | > 20 |  | 
5 | CCC(=O)O[C@@H]1C[C@H](OC(C)=O)[C@@]2(C)[C@@H]([C@@H](O)[C@@H](OC(C)=O)[C@@]3(C)C4=CC[C@@H](c5ccoc5)[C@]4(C)CC[C@@H]32)C1(C)C | < 10 |  | Non-toxic | > 20 |  | 
6 | C/C=C(\C)C(=O)O[C@H]1C[C@@H](OC(=O)CC)[C@@]2(C(=O)OC)CO[C@H]3[C@H]4O[C@]5(C)[C@H]6C[C@H](OC7OC=C[C@@]76O)[C@]5(O)[C@@]4(C)C4[C@]1(CO[C@]4(O)C(=O)OC)[C@@H]32 (some centres not stated) | < 10 |  | Non-toxic | > 20 |  | 
7 | C/C=C(\C)C(=O)O[C@H]1C[C@@H](OC(=O)CC)[C@@]2(C(=O)OC)CO[C@H]3[C@@H](O)[C@@](C)(C45OC4(C)C4C[C@H]5O[C@@H]5OC=CC45O)C4[C@]1(CO[C@]4(O)C(=O)OC)[C@@H]32 (some centres not stated) | < 10 |  | Non-toxic | > 20 |  | 
8 | CO[C@H]1O[C@@H]([C@@H]2OC2(C)C)C[C@H]1[C@@H]1CC=C2[C@]3(C)[C@H](O)C[C@H]4C(C)(C)C(=O)C=C[C@]4(C)[C@H]3CC[C@]21C | < 10 |  | Non-toxic | 17.4 |  | 
9 | CO[C@@H]1O[C@@H]([C@@H]2OC2(C)C)C[C@H]1[C@@H]1CCC2[C@]3(C)[C@H](O)C[C@H]4C(C)(C)C(=O)C=C[C@]4(C)[C@H]3CC[C@]21C (some centres not stated) | < 10 |  | Non-toxic | > 20 |  | 
10 | CC(=O)O[C@@H]1C[C@H]2C(C)(C)C(=O)C=C[C@]2(C)[C@H]2CC[C@]3(C)C(=CC[C@H]3[C@H]3COC(C)(C)[C@@H](O)[C@H](O)C3)[C@@]21C | < 10 | 69.8 | Non-toxic | > 20 | 6.7 | 0
11 | CC(=O)O[C@H]1C[C@@H]2[C@@]3(C)C=CC(=O)C(C)(C)[C@@H]3C[C@@H](O)[C@@]2(C)C2=CC[C@@H](c3ccoc3)[C@@]21C | < 10 | 85 | Non-toxic | 11.9 | 83.5 | 20.6
12 | CCC(=O)O[C@@H]1C[C@H](OC(C)=O)[C@@]2(C)[C@H]3[C@@H](OC[C@]13C)[C@@H](O)[C@@]1(C)C3=CC[C@@H](c4ccoc4)[C@]3(C)CC[C@@H]12 | < 10 | 75.6 | Non-toxic | 18.5 | 36.3 | 0
13 | C=C1[C@@H]([C@@]2(C)C=CC(=O)C(C)(C)[C@@H]2CC(=O)OC)[C@@H](OC(C)=O)[C@H](OC(C)=O)[C@@]2(C)[C@H](c3ccoc3)C[C@H]3O[C@]132 | < 10 | < 50 | Non-toxic | > 20 |  | 
14 | C[C@@H](C[C@@H](O)[C@H](O)C(C)(C)O)[C@@H]1CC[C@]2(C)C3=CC[C@H]4C(C)(C)[C@@H](O)CC[C@]4(C)[C@H]3CC[C@@]12C | < 10 |  | Non-toxic | > 20 |  | 
15 | C/C=C(\C)C(=O)O[C@H]1C[C@@H](OC(C)=O)[C@@]2(C(=O)OC)CO[C@H]3[C@@H](O)[C@@](C)([C@]45O[C@@]4(C)[C@@H]4C[C@H]5O[C@@H]5OC=C[C@@]54O)[C@H]4[C@]1(CO[C@]4(O)C(=O)OC)[C@@H]32 [AZADIRACHTIN A] | < 10 | 81.7 | Non-toxic | > 20 | 59.6 | 12.5
16 | C[C@@H](C[C@@H](O)[C@@H]1OC1(C)C)[C@@H]1CC[C@]2(C)C3=CC[C@H]4C(C)(C)[C@@H](O)CC[C@]4(C)[C@H]3CC[C@@]12C [DIHYDRONILOTICIN] | < 10 |  | Non-toxic | > 20 |  | 
17 | CC(=O)O[C@H]1C[C@@H]2[C@@]3(C)CCC(=O)C(C)(C)[C@@H]3C[C@@H](O)[C@@]2(C)C2=CC[C@@H](c3ccoc3)[C@@]21C [MZIKONONE] | < 10 | 76.4 | Non-toxic | > 20 | 36.9 | 0
18 | CC(=O)O[C@@H]1[C@H](O)[C@H]2C(C)(C)C(=O)C=C[C@]2(C)[C@H]2CC[C@]3(C)C(=CC[C@H]3c3ccoc3)[C@]12C [NIMONOL] | < 10 |  | Non-toxic | > 20 |  | 
19 | C=C1C2=CC[C@H](c3ccoc3)[C@]2(C)[C@@H](OC(C)=O)[C@H](OC(C)=O)[C@@H]1[C@@]1(C)C=CC(=O)C(C)(C)[C@@H]1CC(=O)OC [TURRAFLORIN A] | < 10 | < 50 | Non-toxic | 15.4 |  | 
20 | C=C1[C@@H]([C@@]2(C)C=CC(=O)C(C)(C)[C@@H]2CC(=O)OC)[C@@H](OC(C)=O)[C@H](OC(=O)C(C)C)[C@@]2(C)[C@H](C(=O)O)C[C@H]3O[C@]132 [TURRAPUBESIC ACID B] | < 10 |  | Non-toxic | > 20 |  | 
21 | C=C1[C@@H]([C@@]2(C)C=CC(=O)C(C)(C)[C@@H]2CC(=O)OC)[C@@H](OC(C)=O)[C@H](OC(=O)Cc2ccccc2)[C@@]2(C)[C@H](C3=CC(=O)OC3O)C[C@H]3O[C@]132 (some centres not stated) [TURRAPUBESIN E] | < 10 | < 50 | Non-toxic | > 20 |  | 
22 | C=C1[C@@H]([C@@]2(C)[C@H](OC(C)=O)CC(=O)C(C)(C)[C@@H]2CC(=O)OC)[C@@H](OC(C)=O)[C@H](OC(C)=O)[C@@]2(C)[C@H](c3ccoc3)C[C@H]3O[C@]132 [TURRAPUBIN A] | < 10 | 54.7 | Non-toxic | > 20 | 0.8 | 0
23 | C=C1[C@@H]2[C@@H](O[C@H]3CC(=O)C(C)(C)[C@H](CC(=O)OC)[C@]32C)[C@H](OC(C)=O)[C@@]2(C)[C@H](c3ccoc3)C[C@H]3O[C@]132 [TURRAPUBIN D] | < 10 |  | Non-toxic | > 20 |  | 
24 | C=C1[C@@H]([C@@]2(C)C=CC(=O)C(C)(C)[C@@H]2CC(=O)OC)[C@@H](OC(C)=O)[C@H](O)[C@@]2(C)[C@H](c3ccoc3)C[C@H]3O[C@]132 [TURRAPUBIN E] | < 10 | < 50 | Non-toxic | > 20 |  | 
25 | C=C1[C@@H]([C@@]2(C)C=CC(=O)C(C)(C)[C@@H]2CC(=O)OC)[C@@H](OC(C)=O)[C@H](OC(=O)C(C)C)[C@@]2(C)[C@H](C3=CC(O)OC3=O)C[C@H]3O[C@]132 (some centres not stated) [TURRAPUBIN H] | < 10 | < 50 | Non-toxic | > 20 |  | 
